Assay results as given in paper PMC5490379 (Molecular pharmaceutics, 2017).
pKi: −log10 of the molar value.

Legend:
σ1 receptor [1] = details: ref [10]; cited from earlier work
σ1 receptor [2] = target: σ1 receptor (Cavia porcellus, UniProt Q60492); experiment: In vitro σ1 binding assay; design: species or system guinea pig; details: for fold reduction in σ1 affinity: compared with 3a; for Ki σ1: guinea pig brain membrane homogenates
In short: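 Guinea pig brain membrane homogenate (300–500 µg protein) incubated with 3 nM [3H]-(+)-pentazocine (51.7 Ci/mmol) and test compound (10-4 to 10-12 M) in 50 mM Tris-HCl pH 8.0, 25 °C, 120 min. Stopped with ice-cold 10 mM Tris-HCl pH 8.0, filtered on PEI-soaked glass fibre filters, washed twice. […] IC50 by iterative curve fitting; Ki by Cheng-Prusoff. Protein by Lowry.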

[3] = Mouse liver microsomal assay; format: in vitro ADME; details: liver microsomes
In short: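 Mouse liver microsomes (20 mg/mL stock) diluted in 0.1 M phosphate buffer containing 3.3 mM MgCl2. Test compound added from a 100 µM stock, with verapamil as positive control. Intact test compound quantified over time by LC-MS/MS, and metabolic degradation half-life derived from its disappearance.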

PC-3 prostate tumors = details: mice bearing PC-3 prostate tumors; ref [30]; cited from earlier work
σ2 receptor = target: T1, σ2 receptor (Rattus norvegicus, UniProt Q5U3Y7); experiment: In vitro σ2 binding assay; details: for fold reduction in σ2 affinity: compared with 3a; for Ki σ2: rat liver membrane homogenates, 3 nM [^3H]DTG, 1 μM dextrallorphan
T1 sequence (Q5U3Y7 1-176): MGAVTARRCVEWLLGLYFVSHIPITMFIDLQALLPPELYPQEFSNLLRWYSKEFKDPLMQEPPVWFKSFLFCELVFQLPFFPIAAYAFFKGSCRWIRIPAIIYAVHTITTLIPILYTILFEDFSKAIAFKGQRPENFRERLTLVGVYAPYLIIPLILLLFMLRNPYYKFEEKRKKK
In short: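 Rat liver membrane homogenate (150–200 µg protein) incubated with 3 nM [3H]DTG (39.4 Ci/mmol) plus 1 µM dextrallorphan to mask σ1 sites, with test compound from 10-4 to 10-12 M. Conditions as for σ1: 50 mM Tris-HCl pH 8.0, 25 °C, 120 min, then filtration. […] IC50 by curve fitting, converted to Ki by Cheng-Prusoff.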

σ1 receptor (Cavia porcellus, UniProt Q60492), sequence (Q60492 whole entry): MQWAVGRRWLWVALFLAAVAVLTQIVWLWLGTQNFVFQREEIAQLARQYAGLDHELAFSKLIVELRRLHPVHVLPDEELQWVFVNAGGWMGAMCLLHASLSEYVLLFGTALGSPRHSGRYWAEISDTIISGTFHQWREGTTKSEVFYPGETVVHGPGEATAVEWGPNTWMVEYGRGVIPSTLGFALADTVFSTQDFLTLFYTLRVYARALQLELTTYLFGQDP

COc1ccc(C(=O)NCCN2CCCCC2)cc1I [PIMBA]
σ1 affinity (σ1 receptor [1]): nanomolar

O=C(NCCN1CCCCC1)c1cc(Br)ccc1OCCF [Compound 3a, 5-Bromo-2-(2-fluoroethoxy)-N-{2-(piperidin-1-yl)ethyl}benzamide]
pKi (σ1 receptor [2]; Ki σ1, guinea pig brain membrane homogenates, 3 nM [^3H]-(+)-pentazocine): 8.20 | half-life at 1 μM [3]: 5.94 min

[11CH3]Oc1cccc2c1CCCC2CCCN1CCN(C2CCCCC2)CC1 (stereo not shown) [[^11C]PB28]
tumor uptake (PC-3 prostate tumors): poor tumor uptake

O=C(NCCN1CCCCC1)c1cc(Br)ccc1OCCCF [Compound 3b, 5-Bromo-2-(3-fluoropropoxy)-N-{2-(piperidin-1-yl)ethyl}benzamide]
fold reduction in σ1 affinity (σ1 receptor [2]): 9 fold | fold reduction in σ2 affinity (σ2 receptor): 9 fold

O=C(NCCN1CCCCC1)c1ccc(O)c(Br)c1 [Compound 6, 3-Bromo-4-hydroxy-N-{2-(piperidin-1-yl)ethyl}benzamide]
Ki σ1 (σ1 receptor [2]; 3 nM [^3H]-(+)-pentazocine): devoid of σ receptor binding affinity | Ki σ2 (σ2 receptor): devoid of σ receptor binding affinity

O=C(NCCN1CCCCC1)c1ccc(I)cc1 [Compound 4-IPAB]
σ1 affinity (σ1 receptor [1]): nanomolar

O=C(NCCN1CCCCC1)c1cc(Br)ccc1O [Compound 2, 5-Bromo-2-hydroxy-N-{2-(piperidin-1-yl)ethyl}benzamide]
Ki σ1 (σ1 receptor [2]; 3 nM [^3H]-(+)-pentazocine): devoid of σ receptor binding affinity | Ki σ2 (σ2 receptor): devoid of σ receptor binding affinity

O=C(NCCN1CCCCC1)c1ccc(OCCF)c(Br)c1 [Compound 7a, 3-Bromo-4-(2-fluoroethoxy)-N-{2-(piperidin-1-yl)-ethyl}benzamide]
fold reduction in σ1 affinity (σ1 receptor [2]): 6 fold | fold reduction in σ2 affinity (σ2 receptor): 4 fold
